pEC50, pIC50: −log10 of the molar value.
Experiments:
[1] = test system: Hepatitis B virus; test: Antiviral activity against HBV in human HepG2(2.2.15) cells assessed as extracellular HBV virion DNA level after 24 hrs; assay type: functional, organism-based; details: HepG2 2.2.15, 24 h
How it was run: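 Confluent HBV-producing 2.2.15 cell cultures were given nine consecutive daily doses of compound. Extracellular HBV DNA was measured by quantitative blot hybridization 24 h after the last dose. Cytotoxicity was read by neutral red uptake 24 h after the last dose.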

[2] = Cytotoxicity against human HepG2(2.2.15) cells assessed as uptake of neutral red dye after 24 hrs; assay type: cell-based; details: HepG2 2.2.15, 24 h
How it was run: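 2.2.15 cells, confluent, dosed daily for nine consecutive days; cytotoxicity by neutral red dye uptake 24 h after the last treatment.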

[3] = test system: Hepatitis C virus; test: Antiviral activity against HCV in ET cells assessed as activity of luciferase reporter by subgenomic RNA replicon assay; assay type: functional, organism-based, Hepacivirus hominis
How it was run: (§1)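 ET replicon cells (dicistronic HCV replicon with firefly luciferase, three adaptive mutations) seeded at 5000/well overnight in DMEM without G418; serial compound dilutions added, 3 days incubation, luciferase read by Steady-Glo. Four replicates per point; EC50 is 50% luciferase inhibition. Marginal actives given as percent inhibition versus control at 20 µM.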

[4] = test system: Hepatitis B virus; test: Antiviral activity against HBV in human HepG2(2.2.15) cells assessed as replication intermediates after 24 hrs; assay type: functional, organism-based; details: HepG2 2.2.15, 24 h
How it was run: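 Confluent 2.2.15 cultures in 96-well format given nine consecutive daily doses; HBV DNA quantified by blot hybridization 24 h after the last treatment.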

[5] = Cytotoxicity against ET cells; assay type: cell-based; details: for pIC50: ET
How it was run: (§2)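 ET replicon cells seeded at 5000/well overnight without G418; serially diluted compound for 3 days; viability by tetrazolium-based CytoTox-1 proliferation assay. Four replicates; IC50 is the concentration cutting viability by 50%. Weak compounds given as percent of control at 20 µM.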

[6] = Cytotoxicity against human Huh7 cells assessed as rRNA level after 5 days; assay type: cell-based; details: huh-7, 120 h
How it was run: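 Huh-7 cells carrying a subgenomic HCV replicon (clone B) were seeded at 3000 cells/well. Compound was added in duplicate at two dilutions right after seeding, then cells were incubated 5 days at 37 °C, 5% CO2. Total RNA was isolated, and replicon RNA and an rRNA internal control were co-amplified by one-step multiplex real-time RT-PCR.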

[7] = test system: Hepatitis C virus; test: Antiviral activity against HCV in human Huh7 cells assessed as reduction of viral level after 5 days by RNA subgenomic replicon assay; assay type: functional, organism-based, Hepacivirus hominis; details: Huh-7, 120 h
How it was run: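 Huh-7 clone B subgenomic replicon cells seeded at 3000/well, compounds added in duplicate at two dilutions right after seeding; 5 days at 37 °C, 5% CO2. Total RNA isolated; replicon RNA and rRNA control amplified by multiplex one-step real-time RT-PCR. Activity as ΔCt versus no-drug control; EC50/EC90 for 50%/90% reduction.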

[8] = Cytotoxicity against ET cells at 20uM; assay type: cell-based; how it was run: as §2
[9] = test system: Hepatitis C virus; test: Antiviral activity against HCV in ET cells assessed as activity of luciferase reporter at 20 uM by subgenomic RNA replicon assay; assay type: functional, Hepacivirus hominis; how it was run: as §1
[10] = test system: Hepatitis B virus; test: Antiviral activity against lamivudine-resistant HBV reverse transcriptase L180M mutant in human Huh7 cells after 4 days by intracellular HBV DNA replication assay; assay type: functional, organism-based; details: Huh-7, 96 h
How it was run: (§3)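 In a 5-day transient transfection assay, cells expressed wild-type or lamivudine- or adefovir-resistant HBV mutants. After 4 days of drug treatment, intracellular HBV DNA replication intermediates were quantified by Southern blot hybridization.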

[11] = test system: Hepatitis B virus; test: Antiviral activity against lamivudine-resistant HBV reverse transcriptase M204I mutant in human Huh7 cells after 4 days by intracellular HBV DNA replication assay; assay type: functional, organism-based; details: Huh-7, 96 h; how it was run: as §3
[12] = test system: Hepatitis B virus; test: Antiviral activity against lamivudine-resistant HBV reverse transcriptase 236T mutant in human Huh7 cells after 4 days by intracellular HBV DNA replication assay; assay type: functional, organism-based; details: Huh-7, 96 h; how it was run: as §3
[13] = test system: Hepatitis B virus; test: Antiviral activity against adefovir-resistant HBV reverse transcriptase M204V mutant in human Huh7 cells after 4 days by intracellular HBV DNA replication assay; assay type: functional, organism-based; details: Huh-7, 96 h; how it was run: as §3
[14] = test system: Hepatitis B virus; test: Antiviral activity against lamivudine-resistant HBV reverse transcriptase LM/reverse transcriptase MV double mutant in human Huh7 cells after 4 days by intracellular HBV DNA replication assay; assay type: functional, organism-based; details: Huh-7, 96 h; how it was run: as §3
[15] = test system: Hepatitis B virus; test: Antiviral activity against lamivudine-resistant wild type HBV in human Huh7 cells after 4 days by intracellular HBV DNA replication assay; assay type: functional, organism-based; details: Huh-7, 96 h
How it was run: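 Transient transfection of HBV into cells, 5-day assay; compounds applied for 4 days, then intracellular HBV DNA replication intermediates quantified by Southern blot hybridization to derive EC50.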

[16] = test system: Hepatitis B virus; test: Antiviral activity against adefovir-resistant HBV reverse transcriptase 236T mutant in human Huh7 cells after 4 days by intracellular HBV DNA replication assay; assay type: functional, organism-based; details: Huh-7, 96 h; how it was run: as §3
[17] = test system: Hepatitis B virus; test: Antiviral activity against adefovir-resistant HBV reverse transcriptase LM/reverse transcriptase MV double mutant in human Huh7 cells after 4 days by intracellular HBV DNA replication assay; assay type: functional, organism-based; details: Huh-7, 96 h; how it was run: as §3
[18] = test system: Hepatitis B virus; test: Antiviral activity against lamivudine-resistant HBV reverse transcriptase M204V mutant in human Huh7 cells after 4 days by intracellular HBV DNA replication assay; assay type: functional, organism-based; details: Huh-7, 96 h; how it was run: as §3
[19] = test system: Hepatitis B virus; test: Antiviral activity against adefovir-resistant HBV reverse transcriptase M204I mutant in human Huh7 cells after 4 days by intracellular HBV DNA replication assay; assay type: functional, organism-based; details: Huh-7, 96 h; how it was run: as §3
[20] = test system: Hepatitis B virus; test: Antiviral activity against adefovir-resistant wild type HBV in human Huh7 cells after 4 days by intracellular HBV DNA replication assay; assay type: functional, organism-based; details: Huh-7, 96 h; how it was run: as §3
[21] = test system: Hepatitis B virus; test: Antiviral activity against adefovir-resistant HBV reverse transcriptase L180M mutant in human Huh7 cells after 4 days by intracellular HBV DNA replication assay; assay type: functional, organism-based; details: Huh-7, 96 h; how it was run: as §3
[22] = Selectivity index, EC50 for HCV to IC50 for ET cells; assay type: functional
How it was run: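 SI50 from ET replicon luciferase EC50 (3-day assay) and CytoTox-1 viability IC50, each averaged from four replicates.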

Question: What does the source list for `C#Cc1cn([C@@H]2C=C(CO)[C@@H](O)[C@H]2O)c2ncnc(N)c12`?
Answer: pEC50 [1]: 6.49; pIC50 [2]: < 3.52; pEC50 [3]: 4.70; pEC50 [4]: 5.74; pIC50 [5]: 4.31

Question: For `Nc1ccn([C@@H]2O[C@H](CO)[C@@H](O)[C@]2(O)F)c(=O)n1`, which CC50 [6] is on record?
Answer: > 50 µM

Question: And the pEC50 [7]?
Answer: 5.77

Question: And the EC90 [7]?
Answer: 5.3 µM

Question: For `C[C@@]1(O)[C@H](O)[C@@H](CO)O[C@H]1n1ccc(N)nc1=O`, which CC50 [6] is on record?
Answer: > 50 µM

Question: And the pEC50 [7]?
Answer: 5.46

Question: And the EC90 [7]?
Answer: 11 µM

Question: With `N#Cc1cn([C@@H]2C=C(CO)[C@@H](O)[C@H]2O)c2ncnc(N)c12` as the compound, how does the pEC50 [1] read?
Answer: < 5.00

Question: What about the pIC50 [2] of the same compound?
Answer: < 3.52

Question: What about the Activity [8] of the same compound?
Answer: 103.3%

Question: And the Activity [9]?
Answer: 0.5%

Question: With `Nc1ccn([C@@H]2CS[C@H](CO)O2)c(=O)n1` [LAMIVUDINE] as the compound, how does the pEC50 [1] read?
Answer: 7.32

Question: And the pEC50 [10]?
Answer: 5.00

Question: What about the pIC50 [2] of the same compound?
Answer: < 2.70

Question: And the pEC50 [11]?
Answer: < 4.00

Question: And the pEC50 [4]?
Answer: 6.82

Question: And the pEC50 [12]?
Answer: 6.52

Question: What about the pEC50 [13] of the same compound?
Answer: 5.82

Question: And the pEC50 [14]?
Answer: < 4.00

Question: What about the pEC50 [15] of the same compound?
Answer: 6.70

Question: And the pEC50 [16]?
Answer: 5.11

Question: What about the pEC50 [17] of the same compound?
Answer: 5.80

Question: And the pEC50 [18]?
Answer: < 4.00

Question: And the pEC50 [19]?
Answer: 5.74

Question: And the pEC50 [20]?
Answer: 5.89

Question: What about the pEC50 [21] of the same compound?
Answer: 5.80

Question: With `Nc1ncnc2c1c(Cl)cn2[C@@H]1C=C(CO)[C@@H](O)[C@H]1O` as the compound, how does the pEC50 [1] read?
Answer: < 5.00

Question: What about the pIC50 [2] of the same compound?
Answer: < 3.52

Question: And the pEC50 [3]?
Answer: 4.83

Question: And the pIC50 [5]?
Answer: 4.30

Question: With `NC(=O)c1cn([C@@H]2C=C(CO)[C@@H](O)[C@H]2O)c2ncnc(N)c12` as the compound, how does the pEC50 [1] read?
Answer: < 5.00

Question: What about the pIC50 [2] of the same compound?
Answer: 3.52

Question: What about the pEC50 [3] of the same compound?
Answer: 5.74

Question: And the pIC50 [5]?
Answer: 4.93

Question: With `C[C@@]1(O)[C@H](O)[C@@H](CO)O[C@H]1n1cnc2c(N)ncnc21` as the compound, how does the pEC50 [3] read?
Answer: 6.82

Question: And the Ratio [22]?
Answer: > 66.7

Question: And the pIC50 [5]?
Answer: < 5.00

Question: Which results are given for `Nc1ncnc2c1ncn2CCOCP(=O)(O)O` [ADEFOVIR]?
Answer: pEC50 [13]: 5.82; pEC50 [16]: 5.11; pEC50 [17]: 5.80; pEC50 [19]: 5.74; pEC50 [20]: 5.89; pEC50 [21]: 5.80

Question: With `Nc1ncnc2c1c(F)cn2[C@@H]1C=C(CO)[C@@H](O)[C@H]1O` as the compound, how does the pEC50 [1] read?
Answer: < 5.00

Question: And the pIC50 [2]?
Answer: < 3.52

Question: What about the Activity [9] of the same compound?
Answer: 9.5%

Question: What about the Activity ([5]; et) of the same compound?
Answer: 112.7%

Question: With `C=Cc1cn([C@@H]2C=C(CO)[C@@H](O)[C@H]2O)c2ncnc(N)c12` as the compound, how does the pEC50 [1] read?
Answer: 5.48

Question: What about the pIC50 [2] of the same compound?
Answer: < 3.52

Question: And the pEC50 [4]?
Answer: 5.00

Question: And the Activity [8]?
Answer: 99.7%

Question: And the Activity [9]?
Answer: 49.2%

Question: With `Nc1ncnc2c1c(I)cn2[C@@H]1C=C(CO)[C@@H](O)[C@H]1O` as the compound, how does the pEC50 [1] read?
Answer: 6.37

Question: And the pIC50 [2]?
Answer: < 3.52

Question: And the pEC50 [3]?
Answer: 5.68

Question: What about the pEC50 [4] of the same compound?
Answer: 5.80

Question: And the pIC50 [5]?
Answer: 4.82

Question: What does the source list for `Nc1ncnc2c1c([N+](=O)[O-])cn2[C@@H]1C=C(CO)[C@@H](O)[C@H]1O`?
Answer: pEC50 [1]: < 5.00; pIC50 [2]: < 3.52; Activity [8]: 101.5%

Question: Which results are given for `Nc1ncnc2c1c(Br)cn2[C@@H]1C=C(CO)[C@@H](O)[C@H]1O`?
Answer: pEC50 [1]: < 5.00; pIC50 [2]: < 3.52; pEC50 [3]: 4.78; pIC50 [5]: 4.38

Source: ChEMBL document CHEMBL1139357, “Synthesis and anti-hepatitis B virus and anti-hepatitis C virus activities of 7-deazaneplanocin A analogues in vitro” (J Med Chem, 2009)
